The text below walks through data of publication PMC5110259 (Clinical cancer drugs, 2016).

Where only a bound is given, the exact number is not on record here.

Data set [1] is described as follows: DNS cytotoxicity assay. The settings on record: human, CCD-112CoN non-cancerous colon fibroblasts. Format: cell-based. In short, it runs like this: (§1)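 DNS imaging assay. Adherent cells seeded at 5,000/well, incubated 20 h (table footnote says 24 h) with several compound concentrations in 1% v/v DMSO final. Hoechst 33342 and PI (1 μg/ml each, final) added 1 h before imaging 3x3 fields at 20x. Dead cells = Hoechst/PI co-localized nuclei. Values corrected by subtracting the mean % dead of six DMSO wells. CC50 by linear regression, triplicate.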

The nature of data set [2]: DNS cytotoxicity assay. Format: cell-based. The settings on record: human, Ramos cells vs Hs-27 cells. In outline: (§2)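 Suspension cells plated at 10,000/well and exposed 20 h (footnote: 24 h) to graded concentrations in 1% v/v DMSO. Hoechst 33342/PI (1 μg/ml each) added for the final hour, then 3x3-field imaging. Dead cells were double-stained nuclei, DMSO background subtracted. CC50 by linear regression, triplicate. SCI = CC50 non-cancerous / CC50 cancer, using Hs-27 in the table and Hs-27, MCF-10A and CCD-112CoN for Jurkat.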

In the next data set the test system is Ramos. Put plainly: DNS cytotoxicity assay. Format: cell-based. The settings on record: Homo sapiens, Ramos, 24 h, read-out: Cytotoxic concentration 50% (CC50). In short, it runs like this: as §2
Data set [3] is described as follows: DNS cytotoxicity assay. Format: cell-based. The settings on record: human, Nalm 6 cells vs Hs-27 cells. In outline:
as §2

The test system of the next data set is Nalm 6. The data set is described as follows: DNS cytotoxicity assay. The settings on record: Homo sapiens, NALM-6, 24 h, read-out: Cytotoxic concentration 50% (CC50). Format: cell-based. In short, it runs like this:
as §2

The subject of a further data set is Nalm-6 cells. Put plainly: Apoptosis assay via annexin V-FITC/PI staining, Nalm-6. The settings on record: 24 h; for apoptosis (phosphatidylserine externalization, annexin V-FITC positive cells): 1 μM, flow cytometry. Format: cell-based, human. In outline: (§3)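 Annexin V-FITC/PI co-staining read by flow cytometry after 24 h exposure. Excitation was at 488 nm, with FITC read on FL1 and PI on FL2. Cells that were PI-positive but annexin-negative were scored as necrotic. Controls were untreated cells, 1% v/v DMSO, 300 μM H2O2, and curcumin and EF-24 at 1 μM. Triplicates; compared with curcumin by Student's t-test.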
On the technique in general: Flow cytometry measures light scatter and fluorescence of single cells or particles in a stream.

Data set [4] deals with Jurkat cells. The data set is described as follows: Mitochondrial membrane potential assay. Format: cell-based, human. The settings on record: 1 μM, 7 h, JC-1, flow cytometry. In outline: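 Jurkat at 3x10^4 cells per mL per well (24-well) exposed 7 h to 1 μM. JC-1 then added, 30 min at 37 °C, followed by flow cytometry of ~10,000 events. 50 μM CCCP served as depolarization control, with 1% DMSO and untreated controls. Triplicates, t-test vs DMSO.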

Data set [5] concerns caspase-3/7 in Jurkat cells. Put plainly: Caspase-3/7 activity assay. Format: cell-based, human. The settings on record: 1 μM, 20 h, NucView 488, flow cytometry. In short, it runs like this:
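Jurkat seeded at 100 cells/μL (24-well) and treated 20 h with 1 μM. Active caspase-3/7 detected in live cells with the NucView 488 fluorogenic substrate by flow cytometry, ~10,000 events per sample. Positive controls were 2 μg/ml camptothecin and 10 μM curcumin, plus DMSO and untreated controls. Triplicates, t-test vs DMSO.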

Data set [6] in a line: DNS cytotoxicity assay. Format: cell-based. The settings on record: human. In outline:
as §2

Another data set relates to Jurkat. Put plainly: DNS cytotoxicity assay. Format: cell-based. The settings on record: Homo sapiens, Jurkat, 24 h, read-out: Cytotoxic concentration 50% (CC50). In outline:
as §2

The nature of data set [7]: DNS cytotoxicity assay. Format: cell-based. The settings on record: human, CEM cells vs Hs-27 cells. In short, it runs like this: as §2
For another data set, the system named is CEM. The data set is described as follows: DNS cytotoxicity assay. Format: cell-based. The settings on record: Homo sapiens, CCRF-CEM, 24 h, read-out: Cytotoxic concentration 50% (CC50). In outline: as §2
The test system of data set [8] is non-malignant MCF-10A and Hs-27 cell lines. The data set is described as follows: DNS cytotoxicity screen at 1 μM, non-malignant cells. The settings on record: 20 h. Format: cell-based. In outline: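 Single-concentration DNS screen: 1 μM in 1% v/v DMSO for 20 h. Hoechst 33342 and PI (1 μg/ml each) added 1 h before automated imaging. Percent dead was calculated from co-stained nuclei out of total nuclei per well. Controls were 300 μM H2O2, 1% DMSO and untreated wells. Run in triplicate and shown as heat map.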

Data set [9] deals with leukemia and lymphoma neoplasms. Put plainly: DNS cytotoxicity screen at 1 μM, leukemia/lymphoma panel. Format: cell-based. The settings on record: human leukemia/lymphoma cell lines.
A short description of data set [10]: DNS cytotoxicity assay. The settings on record: human, Hs-27 non-cancerous foreskin fibroblasts. Format: cell-based. In outline: as §1
Data set [11] can be described thus: DNS cytotoxicity assay. Format: cell-based. The settings on record: human, MCF-10A non-cancerous mammary epithelial cells. In outline: as §1
Data set [12] has as its system Jurkat cells. Put plainly: Apoptosis assay via annexin V-FITC/PI staining, Jurkat. Format: cell-based, human. The settings on record: 24 h; for apoptosis (phosphatidylserine externalization, annexin V-FITC positive cells): 1 μM, flow cytometry. In short, it runs like this:
as §3

For `CCN(CC)CCOc1ccc(C(=O)Oc2ccc(C=C3CN(C)CC(=Cc4ccc(OC(=O)c5ccc(OCCN(CC)CC)cc5)cc4)C3=O)cc2)cc1` [Compound 1, 3,5-bis{4-[4-(2-diethylaminoethoxy)phenylcarbonyloxy]benzylidene}-1-methyl-4-piperidone], the figures for the CC50 at 24 h in “DNS cytotoxicity assay [1]”, in “DNS cytotoxicity assay [10]” and in the data set “DNS cytotoxicity assay [11]” were 4.68 ± 0.83 µM, 4.78 ± 0.03 µM and 15.6 ± 0.14 µM, respectively. The selectivity ratio at 20 h was 6.7 in “DNS cytotoxicity assay [2]”; 5.6 in the data set “DNS cytotoxicity assay [3]”; above 10 in “DNS cytotoxicity assay [6]”; 10.9 in the data set “DNS cytotoxicity assay [6]” (Jurkat cells vs CCD-112CoN cells); 11.1 in “DNS cytotoxicity assay [6]” (Jurkat cells vs Hs-27 cells); 36.3 in the data set “DNS cytotoxicity assay [6]” (Jurkat cells vs MCF-10A cells). The selectivity ratio at 20 h in “DNS cytotoxicity assay [7]” is 8.1. Besides, the CC50 came to 0.71 ± 0.01 µM in the data set with Ramos, 0.86 ± 0.03 µM with Nalm 6, 0.43 ± 0.02 µM in the data set on Jurkat and 0.59 ± 0.03 µM in the data set with CEM. The “apoptosis (phosphatidylserine externalization, annexin V-FITC positive cells)” value with Nalm-6 cells was ~ 50%; in the data set with Jurkat cells [12], ~ 70%. In addition, the entries for the “apoptotic activity as compared with curcumin” value with Nalm-6 cells (both compounds at 1 μM) and in the data set with Jurkat cells [12] (both compounds at 1 μM) were 22.3 fold and 10 fold, respectively. In addition, the mitochondrial depolarization in the data set on Jurkat cells [4] was ~ 80%. Moreover, the “caspase-3/7 activation (active caspase 3/7-positive cells)” value in [5] is given as above 90%. The “toxicity to non-malignant cell lines (heat map)” value in [8] is given as “low toxicity”. Also, the “in vitro cytotoxic concentration compared with curcumin” value in data set [9] is on record as “approximately ten times more effective than curcumin”.

With `COc1cc(/C=C/C(=O)CC(=O)/C=C/c2ccc(O)c(OC)c2)ccc1O` [Curcumin, reference compound], the figures for the CC50 at 24 h in “DNS cytotoxicity assay [1]”, in the data set “DNS cytotoxicity assay [10]” and in the data set “DNS cytotoxicity assay [11]” were 15.8 ± 0.13 µM, 15.3 ± 0.38 µM and 14.1 ± 0.66 µM, respectively. The selectivity ratio at 20 h in “DNS cytotoxicity assay [2]” is 1.7; in “DNS cytotoxicity assay [3]”, 1.4; in “DNS cytotoxicity assay [6]” (Jurkat cells vs Hs-27 cells) it was 1.4; in the data set “DNS cytotoxicity assay [7]” it was 1.4. The CC50 in the data set with Ramos is 9.25 ± 0.37 µM; in the data set with Nalm 6, 11 ± 0.2 µM; in the data set on Jurkat it was 10.86 ± 0.04 µM; in the data set on CEM, 10.6 ± 0.06 µM. The “apoptosis (phosphatidylserine externalization, annexin V-FITC positive cells)” value with Nalm-6 cells and with Jurkat cells [12] was “did not induce significant PS externalization” in each case.
